We go through 55 sequences from the array DNA melting data of Ke et al. (doi:10.1101/2024.01.08.574731).

Data set [1] can be described thus: folding enthalpy; higher = less favourable; fluorescence melt of hairpins on a sequencing array, two-state fit. Conditions: sodium 0.088 M. In a few lines: (§1)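 Two-state fits, bootstrapped, provided melting temperature and folding enthalpy from Cy3 fluorescence normalised to pre-quench Cy3 and to control constructs. Library hairpins with annealed Cy3 and quencher oligos were imaged on a sequenced MiSeq flow cell in 50 mM Na-HEPES pH 8.0, 25 mM NaCl, at 2.5 °C intervals up to 60 °C. Four replicates were combined with inverse-variance weighting. A 9.35 °C upward shift was applied to fitted temperatures to match UV melts.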

A short description of data set [2]: melting temperature; fluorescence melt of hairpins on a sequencing array, two-state fit, raised by 9.35 °C to match UV melts. The note with it: sodium 0.088 M. In outline:
as §1

Consider GTTAGTGGAAACACTAGC (.(((((....))))).), for which the folding enthalpy in data set [1] is -21.1 kcal/mol. The Tm in data set [2] turned out to be 40 °C.

GAACACGAAAGTGGTTC ((((((....))).))): the folding enthalpy in data set [1] was -18.6 kcal/mol. Besides, the Tm in data set [2] is 47.1 °C.

For GATCTGTCATCAGATC ((((((....)))))), the folding enthalpy in data set [1] was -38.1 kcal/mol. Also, the Tm in data set [2] came out at 50.1 °C.

Take GATCCCTCAAGGGATC ((((((....)))))): the folding enthalpy in data set [1] is -40 kcal/mol. Further, in data set [2], the Tm was found to be 60.9 °C.

GTGATTGAAAAATCAC ((((((....)))))): the folding enthalpy in data set [1] was -29.5 kcal/mol. Also, the Tm in data set [2] is 51.7 °C.

For GATCGTAGTTACGATC ((((((....)))))), the folding enthalpy in data set [1] is -30.9 kcal/mol. For the same sequence, in data set [2], the Tm amounted to 56.8 °C.

With GGACCTGGAAACAGGCCC ((.((((....)))).)), the folding enthalpy in data set [1] is -25.8 kcal/mol. Further, the Tm in data set [2] came out at 52.7 °C.

In the case of GAGACTGCGAAAGCACTC (((..(((....)))))), the folding enthalpy in data set [1] is -9.86 kcal/mol. For the same sequence, the Tm in data set [2] amounted to 26.7 °C.

Take GATCGTAGGTACGATC ((((((....)))))): in data set [1], the folding enthalpy was -38.9 kcal/mol. In data set [2], the Tm stood at 55.8 °C.

For the sequence GGTTCAACGAAAGTTACC (((..(((....)))))), the folding enthalpy in data set [1] is -14.4 kcal/mol. For the same sequence, the Tm in data set [2] was 27.8 °C.

For the sequence GTCTGGGGAAACCCAGGC (.(((((....))))).), in data set [1], the folding enthalpy was -28.1 kcal/mol. The Tm in data set [2] stood at 55.5 °C.

As to GATCTAGCATTAGATC ((((((....)))))), the folding enthalpy in data set [1] was -43.5 kcal/mol. Further, the Tm in data set [2] is 47.6 °C.

As to GCCGCGGCGAAAGCCGGC (((..(((....)))))), the folding enthalpy in data set [1] is -7.85 kcal/mol. For the same sequence, the Tm in data set [2] is 68.6 °C.

With GTAGAAGGAAACCTCTAC (((((.(....).))))), in data set [1], the folding enthalpy was -18.1 kcal/mol. Also, the Tm in data set [2] worked out at 33.4 °C.

Regarding GTTAGCGAAAGCTGAAC ((((((....))).))), the folding enthalpy in data set [1] was -13.2 kcal/mol. For the same sequence, in data set [2], the Tm amounted to 38.4 °C.

For the sequence GCTTTGCGAAAGCCGAGC (((..((....))..))), the folding enthalpy in data set [1] is -16 kcal/mol. Moreover, the Tm in data set [2] came out at 41.9 °C.

Regarding GGAAATGCGAAAGCATCC (((..(((....)))))), the folding enthalpy in data set [1] is -11.7 kcal/mol. For the same sequence, the Tm in data set [2] came out at 37.1 °C.

Take GATCTCTTTGAGATC ((((((...)))))): the folding enthalpy in data set [1] was -32.1 kcal/mol. In addition, in data set [2], the Tm was 55.8 °C.

As to GATCACATGAGTGATC ((((((....)))))), the folding enthalpy in data set [1] was -42.1 kcal/mol. Besides, the Tm in data set [2] worked out at 55.7 °C.

Consider GCGACTGGAAACAGCCAC (.(.(((....))).).), for which the folding enthalpy in data set [1] is -12.2 kcal/mol. The Tm in data set [2] was found to be 27.7 °C.

In the case of GGCAATGAAAATTGCC ((((((....)))))), the folding enthalpy in data set [1] was -37.5 kcal/mol. Besides, the Tm in data set [2] is 61.4 °C.

With GCGTCGCGAAAGCCAGGC ((.(.((....)).).)), the folding enthalpy in data set [1] was -10.6 kcal/mol. Also, in data set [2], the Tm was found to be 33.8 °C.

As for GGATGTCCGAAAGGATCC (((..(((....)))))), in data set [1], the folding enthalpy was -14.3 kcal/mol. Besides, the Tm in data set [2] was found to be 32.2 °C.

Turning to GCGTTGGTACGC ((((....)))), the folding enthalpy in data set [1] was -20.9 kcal/mol. Also, the Tm in data set [2] amounted to 51.3 °C.

Take GAAACCGGAAACGGTCTC ((.((((....)))).)): the folding enthalpy in data set [1] was -14.2 kcal/mol. Besides, the Tm in data set [2] was found to be 35.5 °C.

Consider GATCCTCCGCAGGATC ((((((....)))))), for which the folding enthalpy in data set [1] is -14.5 kcal/mol. Moreover, the Tm in data set [2] is 44.6 °C.

In the case of GCTAAACGAAAGTTAGC (((.(((....)))))), the folding enthalpy in data set [1] was -26.6 kcal/mol. Besides, in data set [2], the Tm was 48.3 °C.

Turning to GTTCCTCGAAAGAGAAC (((.(((....)))))), the folding enthalpy in data set [1] is -24.1 kcal/mol. In addition, the Tm in data set [2] was 36.3 °C.

As for CCTACGAAAGTAGG (((((....))))), the folding enthalpy in data set [1] was -20.4 kcal/mol. Besides, the Tm in data set [2] turned out to be 57 °C.

On to GACCCCGAAAGGGGGGTC ((((((....)))..))), for which the folding enthalpy in data set [1] is -13.3 kcal/mol. Further, the Tm in data set [2] was 67.4 °C.

With GGCCGTCGAAAGACGCC (((.(((....)))))), in data set [1], the folding enthalpy was -17.2 kcal/mol. For the same sequence, the Tm in data set [2] was 62.8 °C.

Turning to GATCAAGAAGTTGATC ((((((....)))))), the folding enthalpy in data set [1] was -28.2 kcal/mol. Also, in data set [2], the Tm was found to be 43.9 °C.

Consider GATCAGTTCCCTGATC ((((((....)))))), for which the folding enthalpy in data set [1] was -32 kcal/mol. In addition, in data set [2], the Tm was 49.7 °C.

For GCAGAGGGAAACCTCTAC (.(((((....))))).), the folding enthalpy in data set [1] is -14.7 kcal/mol. Also, the Tm in data set [2] was 35.2 °C.

Take GCTAGGCGAAAGCCCCGC ((..(((....)))..)): the folding enthalpy in data set [1] was -7.78 kcal/mol. Moreover, in data set [2], the Tm was 32.6 °C.

GTGACCGAAAGGTCCAC ((((((....))).))): the folding enthalpy in data set [1] was -11.3 kcal/mol. In addition, the Tm in data set [2] was found to be 47.1 °C.

Consider GCTCTGCGAAAGCCGCGC ((.(.((....)).).)), for which the folding enthalpy in data set [1] was -15 kcal/mol. Also, the Tm in data set [2] was 39.4 °C.

Regarding GTTGTCCCGAAAGGGAAC (((..(((....)))))), in data set [1], the folding enthalpy is -20.7 kcal/mol. Also, in data set [2], the Tm is 50.4 °C.

Turning to GTGATGGGAAACCGTTAC ((.(.((....)).).)), the folding enthalpy in data set [1] was -18.6 kcal/mol. In addition, the Tm in data set [2] was 31 °C.

In the case of GACGCTGGAAACGGTGTC (((.(.(....).).))), in data set [1], the folding enthalpy is -28.9 kcal/mol. Besides, the Tm in data set [2] came out at 42.1 °C.

Regarding GTGAGCCCGAAAGGGCAC (((..(((....)))))), in data set [1], the folding enthalpy is -11.2 kcal/mol. For the same sequence, in data set [2], the Tm is 52.5 °C.

For the sequence GGCTATACGAAAGTAGCC (((..(((....)))))), the folding enthalpy in data set [1] was -32.6 kcal/mol. In data set [2], the Tm amounted to 48.7 °C.

For the sequence GGTAGTGGAAACACTGTC (..((((....))))..), the folding enthalpy in data set [1] was -20.9 kcal/mol. In addition, the Tm in data set [2] is 29.2 °C.

On to GATCAACGACTTGATC ((((((....)))))), for which the folding enthalpy in data set [1] is -32.3 kcal/mol. Also, the Tm in data set [2] amounted to 40.7 °C.

On to GTCGGCGAAAGCCAAGAC ((((((....)))..))), for which the folding enthalpy in data set [1] was -15.2 kcal/mol. Besides, in data set [2], the Tm amounted to 49.9 °C.

In the case of GCCTCTGCGAAAGCAGGC (((..(((....)))))), in data set [1], the folding enthalpy was -8.17 kcal/mol. Moreover, the Tm in data set [2] was 50 °C.

With GGCCACGAAAGTGAGGCC ((((((....)))..))), the folding enthalpy in data set [1] was -26.9 kcal/mol. Further, the Tm in data set [2] was found to be 58.3 °C.

Regarding GAAGGCGAAAGCCAGTTC ((((((....)))..))), in data set [1], the folding enthalpy is -10.2 kcal/mol. Further, the Tm in data set [2] came out at 29.7 °C.

Consider GGGCTCGGAAACGAGTCC ((.((((....)))).)), for which, in data set [1], the folding enthalpy was -41 kcal/mol. The Tm in data set [2] turned out to be 65.2 °C.

On to GATCCTCGACAGGATC ((((((....)))))), for which the folding enthalpy in data set [1] is -35.6 kcal/mol. Moreover, the Tm in data set [2] is 48.5 °C.

For the sequence GGAGACGGAAACGTTTCC (((.(((....))).))), the folding enthalpy in data set [1] was -30.3 kcal/mol. The Tm in data set [2] stood at 49.5 °C.

Turning to GAGGTTACGAAAGTACTC (((..(((....)))))), the folding enthalpy in data set [1] is -14.3 kcal/mol. In addition, in data set [2], the Tm is 27.9 °C.

With GTCAAGCGAAAGCTAGAC (((.(((....))).))), the folding enthalpy in data set [1] was -25.6 kcal/mol. In data set [2], the Tm stood at 52.8 °C.

Take GAGGCGCGAAAGCGCTC (((.(((....)))))): in data set [1], the folding enthalpy was -7.37 kcal/mol. Further, in data set [2], the Tm is 46.6 °C.

Turning to GCCTATCGAAAGATTGGC (((.(((....))).))), in data set [1], the folding enthalpy was -35.2 kcal/mol. The Tm in data set [2] worked out at 53.4 °C.
